Among the data in ChEMBL document CHEMBL4387722 are IC50, inhibition and CC50 values, retold here.

The target of data set [1] is T1, Phosphotyrosine protein phosphatase (Mycobacterium tuberculosis, UniProt A0A045ISB3).
T1 sequence (A0A045ISB3 whole entry): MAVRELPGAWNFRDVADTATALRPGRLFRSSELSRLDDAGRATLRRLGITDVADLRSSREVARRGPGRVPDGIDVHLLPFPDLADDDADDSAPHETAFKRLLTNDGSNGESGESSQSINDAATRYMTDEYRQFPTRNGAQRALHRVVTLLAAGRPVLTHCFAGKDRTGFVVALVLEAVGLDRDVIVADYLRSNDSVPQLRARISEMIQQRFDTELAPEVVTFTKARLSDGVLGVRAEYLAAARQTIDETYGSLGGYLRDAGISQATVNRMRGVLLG
The experiment in a line: Inhibition of Mycobacterium tuberculosis His-tagged PtpB expressed in Escherichia coli Rosetta 2 (DE3) using pNPP as substrate after 30 mins by spectrophotometric method.

For data set [2], the target named is T2, Tyrosine-protein phosphatase non-receptor type 1 (Homo sapiens, UniProt P18031).
T2 sequence (P18031 whole entry): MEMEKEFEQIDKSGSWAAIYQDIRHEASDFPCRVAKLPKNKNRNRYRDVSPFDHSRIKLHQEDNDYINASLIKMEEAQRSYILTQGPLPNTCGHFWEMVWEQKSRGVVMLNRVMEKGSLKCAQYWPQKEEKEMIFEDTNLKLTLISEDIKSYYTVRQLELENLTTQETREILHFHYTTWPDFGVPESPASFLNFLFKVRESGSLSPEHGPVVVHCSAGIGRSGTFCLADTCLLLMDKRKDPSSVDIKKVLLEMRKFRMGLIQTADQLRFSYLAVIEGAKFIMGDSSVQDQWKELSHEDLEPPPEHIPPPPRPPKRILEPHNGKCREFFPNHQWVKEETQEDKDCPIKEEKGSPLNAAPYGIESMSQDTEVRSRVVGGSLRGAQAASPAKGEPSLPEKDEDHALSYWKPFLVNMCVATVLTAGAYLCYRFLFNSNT
In words: Inhibition of human PTPN1 expressed in Escherichia coli Rosetta 2 (DE3) using pNPP as substrate after 45 mins by spectrophotometric method.

Data set [3] has as its target T3, Tyrosine-protein phosphatase non-receptor type 2 (Homo sapiens, UniProt P17706).
T3 sequence (P17706 whole entry): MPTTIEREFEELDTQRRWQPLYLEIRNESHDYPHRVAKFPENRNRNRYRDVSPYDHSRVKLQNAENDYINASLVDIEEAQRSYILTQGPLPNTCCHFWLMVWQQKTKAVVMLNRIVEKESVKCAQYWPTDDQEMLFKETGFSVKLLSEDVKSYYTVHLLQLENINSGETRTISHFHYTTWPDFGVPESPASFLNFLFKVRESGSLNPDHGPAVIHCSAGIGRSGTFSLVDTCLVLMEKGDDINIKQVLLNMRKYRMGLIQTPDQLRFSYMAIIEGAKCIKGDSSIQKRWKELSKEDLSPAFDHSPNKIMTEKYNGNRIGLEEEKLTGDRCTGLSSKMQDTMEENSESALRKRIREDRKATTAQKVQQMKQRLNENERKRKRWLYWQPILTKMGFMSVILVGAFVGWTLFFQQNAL
The experiment in a line: Inhibition of human PTPN2 expressed in Escherichia coli Rosetta 2 (DE3) using pNPP as substrate after 45 mins by spectrophotometric method.

Data set [4] addresses T4, Tyrosine-protein phosphatase non-receptor type 5 (Homo sapiens, UniProt P54829).
T4 sequence (P54829 whole entry): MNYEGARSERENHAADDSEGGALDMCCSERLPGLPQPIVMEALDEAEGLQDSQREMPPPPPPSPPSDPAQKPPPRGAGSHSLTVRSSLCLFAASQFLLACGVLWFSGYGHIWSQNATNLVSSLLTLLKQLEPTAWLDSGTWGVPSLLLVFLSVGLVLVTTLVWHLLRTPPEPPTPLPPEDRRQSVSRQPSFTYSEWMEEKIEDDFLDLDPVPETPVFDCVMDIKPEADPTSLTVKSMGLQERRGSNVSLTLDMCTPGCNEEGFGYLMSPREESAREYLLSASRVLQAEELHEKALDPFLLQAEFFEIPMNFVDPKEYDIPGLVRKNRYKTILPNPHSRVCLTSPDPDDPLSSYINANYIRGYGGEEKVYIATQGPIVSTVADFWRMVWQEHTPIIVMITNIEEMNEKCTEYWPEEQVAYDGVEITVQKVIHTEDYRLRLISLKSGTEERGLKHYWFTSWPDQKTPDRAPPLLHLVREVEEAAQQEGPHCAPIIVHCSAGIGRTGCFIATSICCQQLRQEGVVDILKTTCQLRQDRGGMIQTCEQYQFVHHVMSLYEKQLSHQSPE
The experiment in a line: Inhibition of human PTPN5 expressed in Escherichia coli Rosetta 2 (DE3) using pNPP as substrate after 45 mins by spectrophotometric method.

In data set [5] the test system is Mycobacterium tuberculosis. In words: Antitubercular activity against Mycobacterium tuberculosis H37Rv after 5 days at 200 uM relative to control. Type of data set: functional. Particulars: 120 h. A digest of the protocol: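 M. tuberculosis grown in liquid culture with compound at a fixed 200 μM for 5 days. Growth inhibition expressed as percent of control.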

Data set [6] in a line: Inhibition of refolded rhodanese (unknown origin) preincubated with Escherichia coli GroEL/GroES for 60 mins by measuring rhodanese enzyme activity followed by compound addition by Fe(SCN)3 dye based spectrometric analysis. More on the design: species or system Homo sapiens.
In data set [7] the target is T5, Malate dehydrogenase, mitochondrial (Sus scrofa, UniProt P00346).
T5 sequence (P00346 whole entry): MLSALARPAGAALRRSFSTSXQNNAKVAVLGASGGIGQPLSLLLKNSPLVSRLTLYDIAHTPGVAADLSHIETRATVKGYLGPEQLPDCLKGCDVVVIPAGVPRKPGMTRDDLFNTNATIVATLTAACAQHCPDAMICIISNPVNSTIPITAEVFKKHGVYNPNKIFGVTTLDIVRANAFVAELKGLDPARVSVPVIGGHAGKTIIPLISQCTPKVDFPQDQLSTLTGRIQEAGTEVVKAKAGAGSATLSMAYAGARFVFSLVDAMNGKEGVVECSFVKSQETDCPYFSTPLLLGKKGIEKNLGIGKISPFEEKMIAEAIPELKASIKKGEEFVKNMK
The experiment in a line: Inhibition of refolded pig heart mitochondrial MDH preincubated with Escherichia coli GroEL/GroES for 45 mins using sodium mesoxalate as substrate followed by compound addition and measured after 20 to 30 mins by spectrometric analysis.

The target of data set [8] is T6, E. coli GroEL/ES (Escherichia coli, UniProt P0A6F5). The experiment in a line: Inhibition of Escherichia coli GroEL expressed in Escherichia coli DH5alpha/Escherichia coli GroES expressed in Escherichia coli BL21 (DE3) assessed as reduction in GroEL/GroES-mediated denatured rhodanese refolding by measuring rhodanese enzyme activity after 45 mins by Fe(SCN)3 dye based spectrometric analysis.

Data set [9] has as its target T6, E. coli GroEL/ES. The experiment in a line: Inhibition of Escherichia coli GroEL expressed in Escherichia coliDH5alpha/Escherichia coli GroES expressed in Escherichia coli BL21 (DE3) assessed as reduction in GroEL/GroES-mediated denatured pig heart mitochondrial MDH refolding by measuring MDH enzyme activity using sodium mesoxalate as substrate after 20 to 40 mins by spectrometric analysis.

Another data set concerns the target HSP60/HSP10 (Homo sapiens, UniProt P10809). The experiment in a line: Inhibition of human HSP60 expressed in Escherichia coli Rosetta 2(DE3)/human HSP10 expressed in Escherichia coli Rosetta 2(DE3) pLysS cells assessed as reduction in HSP60/HSP10-mediated denatured pig heart mitochondrial MDH refolding by measuring MDH enzyme activity using sodium mesoxalate as substrate after 40 to 60 mins by spectrometric analysis.

The nature of data set [10]: Cytotoxicity against human THLE3 cells assessed as reduction in cell viability after 48 hrs by Alamar blue assay. Type of data set: cell-based. A digest of the protocol: (§1)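 Alamar Blue viability read-out. Human liver (THLE-3) and kidney (HEK 293) cells incubated with compound for 48 h. Tested in dose-response to derive CC50.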
A general note: The colour change of resazurin is a common sign of viable cells or microbes.

Data set [11] is described as follows: Cytotoxicity against human HEK293 cells assessed as reduction in cell viability after 48 hrs by Alamar blue assay. Type of data set: cell-based. A digest of the protocol:
as §1

Sequence of HSP60/HSP10 (P10809 whole entry): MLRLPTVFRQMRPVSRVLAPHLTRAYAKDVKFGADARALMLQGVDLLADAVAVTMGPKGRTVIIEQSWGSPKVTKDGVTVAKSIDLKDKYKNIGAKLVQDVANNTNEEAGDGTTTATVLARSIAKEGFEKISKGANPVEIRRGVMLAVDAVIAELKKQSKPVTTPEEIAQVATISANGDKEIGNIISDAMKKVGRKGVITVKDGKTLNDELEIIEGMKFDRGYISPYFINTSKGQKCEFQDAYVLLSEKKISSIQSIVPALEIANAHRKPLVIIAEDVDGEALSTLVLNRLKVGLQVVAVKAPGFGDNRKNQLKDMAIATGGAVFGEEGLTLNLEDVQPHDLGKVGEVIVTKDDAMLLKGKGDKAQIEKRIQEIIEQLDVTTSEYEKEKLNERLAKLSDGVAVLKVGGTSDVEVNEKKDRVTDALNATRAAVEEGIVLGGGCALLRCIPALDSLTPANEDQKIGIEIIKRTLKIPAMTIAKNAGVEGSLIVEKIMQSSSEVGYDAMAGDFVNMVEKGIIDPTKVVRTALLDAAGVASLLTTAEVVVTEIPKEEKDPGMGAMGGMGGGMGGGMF
Sequence of HSP60/HSP10 (P61604 whole entry, further chain): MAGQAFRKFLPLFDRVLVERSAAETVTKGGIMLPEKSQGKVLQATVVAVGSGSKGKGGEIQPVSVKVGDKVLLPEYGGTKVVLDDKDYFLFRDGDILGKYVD
T6 sequence (P0A6F5 whole entry, looked up): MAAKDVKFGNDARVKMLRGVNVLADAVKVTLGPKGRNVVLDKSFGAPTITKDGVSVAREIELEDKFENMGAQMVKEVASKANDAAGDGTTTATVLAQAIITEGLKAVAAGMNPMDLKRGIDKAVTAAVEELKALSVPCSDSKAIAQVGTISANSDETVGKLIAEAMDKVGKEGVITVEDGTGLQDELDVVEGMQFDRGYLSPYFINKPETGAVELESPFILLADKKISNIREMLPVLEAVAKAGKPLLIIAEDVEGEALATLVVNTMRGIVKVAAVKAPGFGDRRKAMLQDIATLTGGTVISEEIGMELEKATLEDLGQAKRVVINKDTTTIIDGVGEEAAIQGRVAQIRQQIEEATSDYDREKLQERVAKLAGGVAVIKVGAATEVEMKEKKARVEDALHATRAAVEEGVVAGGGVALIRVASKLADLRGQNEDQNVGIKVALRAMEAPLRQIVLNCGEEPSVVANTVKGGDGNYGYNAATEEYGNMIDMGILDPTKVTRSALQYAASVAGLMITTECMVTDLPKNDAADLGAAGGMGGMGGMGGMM

The IC50 is the point on the concentration scale where inhibition reaches its midpoint. What is called inhibition is the relative decrease from the control value, in per cent. A low value points to a response near the control. One may read the CC50 as the concentration at which the toxic effect on the cells reaches its halfway point. As to `O=S(=O)(Nc1ccc2oc(-c3ccccc3)nc2c1)c1ccc(Cl)cc1`, the IC50 was 56 µM in [1]; 44 µM in [2]; 35 µM in data set [3]; 26 µM in [4]; over 100 µM in data set [6]; over 63 µM in data set [7]. The IC50 at E. coli GroEL/ES [8] was 149 µM; at E. coli GroEL/ES [9], over 100 µM; at HSP60/HSP10 it was over 100 µM. Besides, the inhibition at 200 µM in data set [5] is 0%. For the same compound, the CC50 at 48 h was determined as 40 µM in data set [10] and 65 µM in [11].
For `O=S(=O)(Nc1ccc2oc(-c3ccccc3)nc2c1)c1ccc(F)cc1`, the IC50 is 85 µM in [1]; 78 µM in data set [2]; 61 µM in [3]; 41 µM in data set [4]; over 100 µM in [6]; over 63 µM in data set [7]. In addition, the values for the IC50 on E. coli GroEL/ES [8], on E. coli GroEL/ES [9] and on HSP60/HSP10 were 195 µM, over 100 µM and over 100 µM, respectively. In addition, the inhibition at 200 µM in [5] was 47%. For the same compound, the values for the CC50 at 48 h in data set [10] and in data set [11] were 38 µM and 68 µM, respectively.
Regarding `O=S(=O)(Nc1ccc(-c2nc3ccccc3o2)cc1)c1ccccc1O`, the IC50 in data set [1] is 31 µM; in [2], 33 µM; in data set [3], 57 µM; in data set [4], 36 µM; in [6] it was over 100 µM; in [7] it was over 63 µM. Further, the IC50 at E. coli GroEL/ES [8] was 126 µM; at E. coli GroEL/ES [9] it was 83 µM; on HSP60/HSP10, over 100 µM. Further, in data set [5], the inhibition at 200 µM is 0%. In addition, the CC50 at 48 h in [10] is 81 µM; in data set [11], over 100 µM.
With `O=S(=O)(Nc1ccc(-c2nc3ccccc3o2)cc1)c1ccccc1Cl`, the IC50 in data set [1] is 47 µM; in [2] it was 59 µM; in data set [3], 64 µM; in [4], 51 µM; in data set [6], over 100 µM; in data set [7], over 63 µM. Besides, the IC50 at E. coli GroEL/ES [8] is 171 µM; on E. coli GroEL/ES [9], 86 µM; on HSP60/HSP10 it was over 100 µM. In [5], this compound returned an inhibition at 200 µM of 11%. Besides, the CC50 at 48 h in data set [10] and in data set [11] was over 100 µM throughout.
Regarding `Cc1ccc(S(=O)(=O)Nc2ccc(-c3nc4ccccc4o3)cc2)cc1`, the IC50 in data set [1] is 52 µM; in [2] it was 42 µM; in data set [3], 49 µM; in [4], 45 µM; in [6], over 100 µM; in [7] it was over 63 µM. For the same compound, the IC50 on E. coli GroEL/ES [8] was 157 µM; at E. coli GroEL/ES [9], over 100 µM; at HSP60/HSP10, over 100 µM. Further, in data set [5], at 200 µM the inhibition was 28%. The CC50 at 48 h in data set [10] stood at 82 µM; in data set [11] it was 88 µM.
For `O=S(=O)(Nc1ccc(-c2nc3ccccc3o2)cc1)c1cccc(Cl)c1`, the IC50 was 43 µM in data set [1]; 37 µM in data set [2]; 67 µM in data set [3]; 545 µM in [4]; over 100 µM in data set [6]; over 63 µM in data set [7]. Also, the IC50 came to 168 µM on E. coli GroEL/ES [8], 79 µM at E. coli GroEL/ES [9] and 54 µM at HSP60/HSP10. For the same compound, the inhibition at 200 µM in data set [5] was found to be 33%. Also, the CC50 at 48 h in data set [10] is 83 µM; in [11], over 100 µM.
In the case of `COc1ccc(Cl)cc1S(=O)(=O)Nc1ccc2oc(-c3ccccc3)nc2c1`, the IC50 in data set [1] is 31 µM; in data set [2], 27 µM; in [3] it was 25 µM; in data set [4], 37 µM; in [6] it was over 100 µM; in data set [7], over 63 µM. The IC50 at E. coli GroEL/ES [8] is 105 µM; at E. coli GroEL/ES [9] it was 81 µM; at HSP60/HSP10, over 100 µM. This compound came in with an inhibition at 200 µM in [5] of 0%. Moreover, the 50% cytotoxic concentration (CC50) at 48 h came out at 31 µM in data set [10] and 74 µM in [11].
Turning to `COc1ccccc1S(=O)(=O)Nc1ccc2oc(-c3ccccc3)nc2c1`, the IC50 is 67 µM in [1]; 37 µM in [2]; 34 µM in data set [3]; 38 µM in data set [4]; over 100 µM in [6]; over 63 µM in data set [7]. For the same compound, the IC50 at E. coli GroEL/ES [8] was 89 µM; at E. coli GroEL/ES [9], 85 µM; on HSP60/HSP10 it was over 100 µM. In data set [5], this compound registered an inhibition at 200 µM of 3%. The CC50 at 48 h in [10] turned out to be 29 µM; in [11], 41 µM.
For `O=S(=O)(Nc1ccc2oc(-c3ccccc3)nc2c1)c1ccc(Cl)c(C(F)(F)F)c1`, the IC50 in data set [1] was 40 µM; in [2], 40 µM; in [3], 34 µM; in data set [4], 28 µM; in [6], over 100 µM; in [7] it was over 63 µM. In addition, the IC50 was 132 µM on E. coli GroEL/ES [8], 92 µM on E. coli GroEL/ES [9] and over 100 µM at HSP60/HSP10. This compound also came in with an inhibition at 200 µM in [5] of 0%. For the same compound, the CC50 at 48 h in data set [10] came to 47 µM; in data set [11], 66 µM.
